Laboratory results published in PubChem BioAssay.
Active and inactive are the calls of the source.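 How the source made its calls, unless noted: active means visual image review flags a hit and inhibition of aggregation exceeds 20%; inconclusive means visual hit but inhibition at or below 20%; inactive means no hit on visual image review.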

Legend:
[1] = inhibitors of TNFa-induced NFkB p65 translocation, primary screen, imaging, HUVEC, MLSMR starter and 10KST1 sets (AID 438;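 active means inhibition above 20% together with a positive visual image hit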;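 further: compound added about 3h40 before a 20 min TNFalpha stimulation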;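 on inhibition: signal is the nuclear over cytoplasmic p65 intensity ratio per well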); settings: HUVEC TNFa-induced p65 nuclear translocation; cell count: measured here: nuclei count (cytotoxicity indicator), at 2.08 µM; inhibition: at 2 µM, stronger effect = higher value, 0% TNFa-plus-vehicle, 100% no-TNFa wells
[2] = reduction of polyQ htt aggregates in cells – imaging, exon1htt(103Q)mCFP cells, high-content imaging, primary screen (AID 483); settings: exon1htt(103Q)mCFP cell line, aggregate imaging, at 2 µM; inhibition of aggregation: stronger effect = higher value; nuclei count: measured here: cell count, toxicity;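 further: compound exposure lasted 3 days before fixation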;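 on nuclei count: percent of the per-plate median nuclei count of sample wells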
[3] = endothelial E-selectin expression blockers – imaging, HUVEC, immunofluorescence, MLSMR starter and 10KST1 sets, primary screen (AID 487;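 active means visually confirmed hit in the image check and inhibition above 20%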;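 on inhibition: signal is fraction of cell area covered by stained E-selectin grains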;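 on nuclei count: 100% = median nuclei count of all wells on the same plate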); settings: HUVEC TNFalpha-induced E-selectin immunofluorescence imaging, at 2 µM; inhibition: stronger effect = higher value; nuclei count: measured here: cell number, toxicity
[4] = target: Voltage-gated potassium channel subunit beta-2 (Rattus norvegicus) (UniProt P62483); test: inhibitors of rat Kvbeta2 reductase activity – biochemical, NADPH fluorescence, primary screen (AID 622;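 active means fluorescence slope higher than the sample average by over 3 SD, cut at about -0.22 in these data, passing the limit was not always enough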;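 further: slope of raw intensity against log time taken from 70 to 1610 s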); settings: recombinant KvBeta, 4-cyanobenzaldehyde reduction, at 10 µM, stronger effect = higher value
[5] = target: Voltage-gated potassium channel subunit beta-2 (Rattus norvegicus) (UniProt P62483); test: enhancers of rat Kvbeta2 NADPH turnover – biochemical, NADPH fluorescence, primary screen (AID 623;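 active means NADPH fluorescence slope more negative than the mean of all samples by about 3 SD, 99.7% confidence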;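 further: fluorescence intensity change per second fitted from 20 to 320 s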); settings: Recombinant KvBeta, NADPH fluorescence decrease slope, 10 min; at 10 µM; stronger effect = lower value
[6] = target: Muscarinic acetylcholine receptor M4 (Homo sapiens) (UniProt P08173); test: M4-linked GIRK flux change, two-sided – cell-based, HEK293 M4/GIRK, thallium flux, BTC-AM, M4 allosteric agonist project, primary screen (AID 625;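 active means fluorescence slope after compound addition differing from the mean of all tested samples at 99.7% confidence, mostly higher but some lower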;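 further: thallium influx through GIRK channels coupled to M4 in HEK293 cells with BTC-AM dye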); settings: at 10 µM, actives lie on both sides
Outline: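 Assay system: HEK293 cells with M4 receptor and GIRK channels / Controls: carbachol and DMSO controls / Schedule: 1 h dye loading, 2 min kinetic read / Technique: kinetic fluorescence with BTC-AM dye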

[7] = blockers of RIG-like receptor reporter activation – cell-based, Sendai virus stimulus, luciferase, 10K MLSCN set, TLR/RLR signaling modifier project, primary screen (AID 602276;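 active means inhibition at or above 50% at 10 µM; inactive means inhibition below 50%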;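 further: firefly luciferase from ISG56 promoter only with Renilla not read in this screen; 0% = Sendai virus plus DMSO and 100% = medium plus DMSO without virus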); settings: HEK293 RL24 IRF3 luciferase reporter, at 10 µM, stronger effect = higher value
[8] = TLR3 IRF3 reporter activation blockers – cell-based, poly I:C stimulus, luciferase, 10K MLSCN set, primary screen (AID 602277;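 active means inhibition of the reporter signal at or above 50%; inactive means inhibition below 50%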); settings: HEK293-TLR3 RL24 IRF3 luciferase reporter, at 10 µM, stronger effect = higher value

Voltage-gated potassium channel subunit beta-2 (Rattus norvegicus), sequence (P62483 whole entry, looked up): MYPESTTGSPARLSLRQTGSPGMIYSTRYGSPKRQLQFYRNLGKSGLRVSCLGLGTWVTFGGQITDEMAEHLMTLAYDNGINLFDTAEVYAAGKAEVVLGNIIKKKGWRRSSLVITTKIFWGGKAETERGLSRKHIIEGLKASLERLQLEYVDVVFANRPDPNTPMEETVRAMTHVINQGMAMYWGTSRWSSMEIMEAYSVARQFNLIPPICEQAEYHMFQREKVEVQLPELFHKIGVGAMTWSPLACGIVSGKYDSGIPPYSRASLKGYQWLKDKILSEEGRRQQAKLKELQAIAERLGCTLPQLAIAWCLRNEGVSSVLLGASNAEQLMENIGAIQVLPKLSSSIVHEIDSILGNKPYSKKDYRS
Muscarinic acetylcholine receptor M4 (Homo sapiens), sequence (P08173 whole entry, looked up): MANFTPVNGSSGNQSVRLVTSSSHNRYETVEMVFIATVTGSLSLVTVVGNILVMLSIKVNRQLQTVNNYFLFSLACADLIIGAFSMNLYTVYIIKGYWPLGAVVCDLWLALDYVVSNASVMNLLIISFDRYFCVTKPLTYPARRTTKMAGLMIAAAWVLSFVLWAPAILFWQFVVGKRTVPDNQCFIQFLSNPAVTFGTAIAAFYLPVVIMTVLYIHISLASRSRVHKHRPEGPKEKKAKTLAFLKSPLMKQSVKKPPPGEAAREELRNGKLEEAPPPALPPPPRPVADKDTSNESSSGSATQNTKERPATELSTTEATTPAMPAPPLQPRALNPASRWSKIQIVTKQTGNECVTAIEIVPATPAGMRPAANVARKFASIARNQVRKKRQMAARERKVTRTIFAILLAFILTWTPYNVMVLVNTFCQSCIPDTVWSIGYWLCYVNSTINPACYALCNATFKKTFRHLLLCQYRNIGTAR

Compound | cell count [1] | inhibition [1] | inhibition of aggregation [2] | nuclei count [2] | inhibition [3] | nuclei count [3] | fluorescence slope [4] | NADPH fluorescence slope [5] | fluorescence slope [6] | inhibition [7] | inhibition [8]
CCOC(=O)N1CCN(S(=O)(=O)c2cc(Cl)c(OC)cc2Cl)CC1 | 364 | -9.8% (inactive) | -8.2% (inactive) | 100% | -101% (inactive) | 112% | -0.509 (inactive) | 4.3e-05 (inactive) | 0.00536 (inactive) | -2.67% (inactive) | 1.26% (inactive)
CN1CCN(CC(=O)Nc2ccc(Cl)cc2Cl)CC1 | 445 | -3.5% (inactive) | 0% (inactive) | 103% | 66.8% (inactive) | 78.8% | -0.619 (inactive) | 7.6e-06 (inactive) | 0.00642 (inactive) | 11% (inactive) | 14.7% (inactive)
Cc1cc(C2C(C#N)=C(N)SC(N)=C2C#N)c(C)s1 | 755 | -5% (inactive) | -30.7% (inactive) | 102% | -27.1% (inactive) | 130% | -0.573 (inactive) | -8.5e-05 (inactive) | 0.00245 (inactive) | 8.05% (inactive) | 20.2% (inactive)
CCOc1cc(S(=O)(=O)NCc2ccccn2)c(C)cc1C | 412 | -15.9% (inactive) | -0.5% (inactive) | 112% | -20% (inactive) | 68.1% | -0.44 (inactive) | -3.9e-05 (inactive) | 0.0075 (inactive) | 8.05% (inactive) | 20.9% (inactive)
COC(=O)COc1ccc(S(=O)(=O)NCCC2=CCCCC2)cc1 | 515 | -0.5% (inactive) | 29% (inactive) | 79.1% | -31.4% (inactive) | 107% | -0.544 (inactive) | -2.1e-05 (inactive) | 0.00377 (inactive) | 15.8% (inactive) | 20.7% (inactive)
COc1cccc(Oc2ccc(N)cc2)c1 | 716 | -0.6% (inactive) | 20.3% (inactive) | 102% | -54.1% (inactive) | 97.5% | -0.44 (inactive) | -0.000235 (active) | 0.00432 (inactive) | -0.294% (inactive) | -6.53% (inactive)
O=C(CSc1ccc(Cl)cc1)OCc1nnc(-c2ccccc2)o1 | 503 | -1.1% (inactive) | 8.3% (inactive) | 108% | -46.5% (inactive) | 115% | -0.613 (inactive) | 6.8e-05 (inactive) | 0.00469 (inactive) | -5.35% (inactive) | -4.44% (inactive)
CCOC(=O)C1CCN(C(=O)CSc2n[nH]c(=O)[nH]c2=O)CC1 | 653 | 7.8% (inactive) | 16.5% (inactive) | 88.6% | 34.2% (inactive) | 114% | -0.339 (inactive) | -5.5e-05 (inactive) | 0.00512 (inactive) | 12.2% (inactive) | 9.53% (inactive)
CCCn1c(=N)n(CC(=O)c2cccs2)c2ccccc21 | 427 | 3.8% (inactive) | -0.8% (inactive) | 87.6% | -47% (inactive) | 114% | -0.552 (inactive) | -2.9e-05 (inactive) | 0.00423 (inactive) | 2.39% (inactive) | 3.66% (inactive)
CSc1nnc2c3ccccc3n(Cc3ccccc3)c2n1 | 295 | -0.5% (inactive) | 3.5% (inactive) | 92.5% | 30.6% (inactive) | 86.1% | -0.45 (inactive) | -4.8e-05 (inactive) | 0.00511 (inactive) | 19.7% (inactive) | 17% (inactive)
CCOC(=O)c1cnn(-c2ncnc3c2cnn3Cc2ccccc2)c1N | 410 | -4.6% (inactive) | 8.7% (inactive) | 100% | -19.2% (inactive) | 118% | -0.51 (inactive) | 1.3e-05 (inactive) | 0.0057 (inactive) | 17.2% (inactive) | 17.4% (inactive)
CCc1nc(N[C@@H](Cc2c[nH]c3ccccc23)C(=O)O)c2oc3ccccc3c2n1 | 570 | -0.4% (inactive) | -19.4% (inactive) | 101% | -59.6% (inactive) | 98.6% | -0.4 (inactive) | 4.2e-05 (inactive) | 0.00556 (inactive) | 10.8% (inactive) | 9.74% (inactive)
COC(=O)Cn1c(C)nc2c(sc3nc(C)cc(C)c32)c1=O | 674 | -5% (inactive) | 14.7% (inactive) | 81.2% | 16% (inactive) | 100% | -0.603 (inactive) | -2e-05 (inactive) | 0.00473 (inactive) | -40.7% (inactive) | -91.2% (inactive)
CC(C)Oc1cccc(-c2cc(C(=O)N3CCN(S(C)(=O)=O)CC3)c3ccccc3n2)c1 | 638 | 11.6% (inactive) | 11.2% (inactive) | 108% | -49% (inactive) | 95% | -0.454 (inactive) | 2e-05 (inactive) | 0.00711 (inactive) | -23% (inactive) | -35.2% (inactive)
COc1ccc(NC(=O)CCCN2C(=O)C3C4C=CC(C4)C3C2=O)c(OC)c1 (stereo not drawn) | 554 | -1.8% (inactive) | 5.1% (inactive) | 94.8% | 49.6% (inactive) | 62.2% | -0.554 (inactive) | -2.9e-05 (inactive) | 0.00549 (inactive) | 9.13% (inactive) | 20.8% (inactive)
CCN1C(=O)NC(c2cc(Br)ccc2OC)C(C(=O)OC)=C1C (stereo not drawn) | 451 | -13.1% (inactive) | 2.4% (inactive) | 92% | -25.6% (inactive) | 89.2% | -0.491 (inactive) | 3.4e-05 (inactive) | 0.00605 (inactive) | -1.28% (inactive) | 17.3% (inactive)
CCCCCCNS(=O)(=O)c1ccc(Cl)s1 | 579 | 9.2% (inactive) | -1.2% (inactive) | 102% | -52.4% (inactive) | 89.1% | -0.492 (inactive) | 0.000132 (inactive) | 0.00433 (inactive) | 19.6% (inactive) | 22.4% (inactive)
CCCCCCNC(=O)Cc1c(O)c2ccccc2[nH]c1=O | 342 | 3.2% (inactive) | -12.8% (inactive) | 122% | 20.8% (inactive) | 103% | -0.354 (inactive) | -5.1e-05 (inactive) | 0.0051 (inactive) | 9.96% (inactive) | 16.8% (inactive)
O=C1CC(c2ccco2)=Nc2ccccc2N1 | 195 | -13.4% (inactive) | 7.9% (inactive) | 78.3% | 9.4% (inactive) | 84.6% | -0.573 (inactive) | 1.4e-05 (inactive) | 0.00527 (inactive) | -1.5% (inactive) | -5.46% (inactive)
CC1CCN(C(=O)CSc2nnc(-c3cccnc3)n2C2CCCCC2)CC1 | 463 | -5.1% (inactive) | 6.5% (inactive) | 121% | -34.6% (inactive) | 134% | -0.471 (inactive) | -2.5e-05 (inactive) | 0.00469 (inactive) | 18.4% (inactive) | 16.9% (inactive)
CCn1nnc(-c2ccccc2NC(=O)c2ccc(-n3cnnn3)cc2)n1 | 333 | -2.5% (inactive) | -19% (inactive) | 97.1% | 1.4% (inactive) | 90.6% | -0.5 (inactive) | -0.000135 (inactive) | 0.00365 (inactive) | 15.3% (inactive) | 15.5% (inactive)
CC(=O)c1cc(-c2ccccc2)n(CC(=O)N2CCN(C3CCCC3)CC2)c1C | 407 | 8.8% (inactive) | 23.8% (inactive) | 81% | 25.1% (inactive) | 103% | -0.571 (inactive) | -7.1e-05 (inactive) | 0.00681 (inactive) | 13.3% (inactive) | 23.8% (inactive)
COc1ccc(CC(=O)NCc2ccccc2)cc1S(=O)(=O)N1CCOCC1 | 404 | -3.1% (inactive) | -17.5% (inactive) | 104% | -26.1% (inactive) | 110% | -0.583 (inactive) | -1.6e-05 (inactive) | 0.00498 (inactive) | 18.6% (inactive) | 21.9% (inactive)
COC(=O)Nc1ccc(S(=O)(=O)N2CCN(c3ccc(F)cc3)CC2)cc1 | 381 | -3.7% (inactive) | 12.1% (inactive) | 100% | -124% (inactive) | 123% | -0.564 (inactive) | -0.000131 (inactive) | 0.00356 (inactive) | 6.88% (inactive) | 13.6% (inactive)
CCCC(=O)Nc1ccc(OCC(=O)OC)cc1 | 402 | -15.4% (inactive) | 5.1% (inactive) | 98.2% | 8% (inactive) | 84.9% | -0.439 (inactive) | -1.2e-05 (inactive) | 0.00585 (inactive) | 11% (inactive) | 21.9% (inactive)
COC(=O)c1nc2n(n1)C(c1ccc(OC)c(OC)c1)C(C(=O)OC1CCCCC1)=C(C)N2 (stereo not drawn) | 603 | -14.8% (inactive) | -3.4% (inactive) | 99.2% | 26.7% (inactive) | 89.6% | -0.315 (inactive) | -5.5e-05 (inactive) | 0.00696 (inactive) | 4.26% (inactive) | 12.6% (inactive)
CCOc1ccc(NC(=O)CSc2nnnn2CC(=O)O)cc1 | 482 | -1.4% (inactive) | -19.1% (inactive) | 112% | -110% (inactive) | 122% | -0.561 (inactive) | -4.1e-05 (inactive) | 0.00555 (inactive) | 10.5% (inactive) | 14.4% (inactive)
O=C(NC1CCc2ccccc21)C1CCN(S(=O)(=O)c2ccc(-n3cnnn3)cc2)CC1 (stereo not drawn) | 698 | 7.5% (inactive) | -23.2% (inactive) | 118% | -37.5% (inactive) | 91.8% | -0.553 (inactive) | 1.5e-06 (inactive) | 0.00483 (inactive) | 15.1% (inactive) | 30.1% (inactive)
